Experimental data reported in ChEMBL document CHEMBL3351820, “Development of novel membrane active lipidated peptidomimetics active against drug resistant clinical isolates” (Bioorg Med Chem, 2014).
Values after ≈ are worked out from the molar mass of the structure shown. Active and inactive are the calls of the source. The calls are words filed in the database; no cut-off is given here. Where a SMILES comes first, the peptide text is derived from it. [ ]: non-standard residue; d: D form. The star is where a group is joined. Stearoyl = CCCCCCCCCCCCCCCCCC(=O)*; Palmitoyl = CCCCCCCCCCCCCCCC(=O)*; Lauroyl = CCCCCCCCCCCC(=O)*; Decanoyl = CCCCCCCCCC(=O)*; 3Abz = Nc1cccc(C(=O)O)c1; Orn = NCCC[CH](N)C(=O)O

Key:
Aspergillus fumigatus [1] = assay: Antifungal activity against fluconazole-resistant Aspergillus fumigatus IGMC/LM1/0336 after 24 hrs by M27-A method; format: functional; details: IGMC/LM1/0336, 24 h
How it was run: (§1)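 Fungi at 2.5×10^3 cfu/mL in RPMI 1640 (L-glutamine, no glucose or NaHCO3, pH 7.0 with 0.165 M MOPS). Mixed 1:1 with serial 2-fold dilutions in water, incubated at 37 °C with shaking, 24 h for A. fumigatus and 48–72 h for C. albicans. Growth read by absorbance at 600 nm. MIC taken as the lowest concentration with no growth.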

[2] = Therapeutic index, ratio of HC50 for human RBCs to MIC for Escherichia coli MTCC 0723; details: red blood cells (RBCs), read-out: TI
Candida albicans [3] = assay: Antifungal activity against Candida albicans ATCC 24433 after 48 to 72 hrs by M27-A method; format: functional
How it was run: (§2)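 Fungi at 2.5×10^3 cfu/mL in RPMI 1640 (L-glutamine, no glucose or NaHCO3, buffered pH 7.0 with 0.165 M MOPS), mixed 1:1 with serial 2-fold aqueous dilutions. Incubated at 37 °C with shaking, 24 h for Aspergillus, 48-72 h for Candida and Cryptococcus; A600 read. MIC taken as lowest concentration with no growth.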

Cryptococcus neoformans = assay: Antifungal activity against Cryptococcus neoformans ATCC 2344 after 48 to 72 hrs by M27-A method; format: functional; how it was run: as §2
Aspergillus fumigatus [4] = assay: Antifungal activity against Aspergillus fumigatus ATCC 42203 after 24 hrs by M27-A method; format: functional; details: ATCC 42203, 24 h; how it was run: as §2
Pseudomonas aeruginosa = assay: Antibacterial activity against Pseudomonas aeruginosa MTCC 2295 after 18 hrs by micro dilution broth assay; format: functional; details: MTCC 2295, 18 h
How it was run: (§3)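 Broth microdilution (modified CLSI): mid-log inoculum at 10^5 CFU/mL in Mueller-Hinton broth; serial 2-fold dilutions of sample in 0.001% acetic acid with 0.2% BSA added. Incubated overnight at 37 °C with agitation; A600 read at 18 h. Drug-free culture and uninoculated broth as controls; triplicate.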

Escherichia coli [5] = assay: Antibacterial activity against imipenem-resistant Escherichia coli PGI/ DML02292 clinical isolate after 18 hrs by micro dilution broth assay; format: functional; details: PGI/ DML02292, 18 h
[6] = Hemolytic activity in human RBCs; format: ADME, cell-based, Erythrocyte; details: red blood cells (RBCs)
How it was run: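 Washed fresh human erythrocytes, 4% (v/v) in PBS (35 mM phosphate, 150 mM NaCl, pH 7.2), mixed 1:1 with 2-fold dilutions in PBS. Incubated 1 h at 37 °C without agitation, then centrifuged at 1000 g for 5 min. Supernatant hemoglobin read at 440 nm; % hemolysis = 100(A−A0)/(At−A0).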

Escherichia coli [7] = assay: Antibacterial activity against Escherichia coli MTCC 0723 after 18 hrs by micro dilution broth assay; format: functional; details: MTCC 0723, 18 h; how it was run: as §3
Staphylococcus aureus [8] = assay: Antibacterial activity against Staphylococcus aureus MTCC 3160 after 18 hrs by micro dilution broth assay; format: functional; details: MTCC 3160, 18 h; how it was run: as §3
Bacillus subtilis = assay: Antibacterial activity against Bacillus subtilis MTCC 2763 after 18 hrs by micro dilution broth assay; format: functional; details: MTCC 2763, 18 h; how it was run: as §3
Aspergillus niger = assay: Antifungal activity against Aspergillus niger ATCC 64028 after 24 hrs by M27-A method; format: functional; details: ATCC 64028, 24 h; how it was run: as §2
Candida albicans [9] = assay: Antifungal activity against fluconazole-resistant Candida albicans PGI/ DML0109 clinical isolate after 48 to 72 hrs by M27-A method; format: functional; how it was run: as §1
Staphylococcus aureus [10] = assay: Antibacterial activity against methicillin-resistant Staphylococcus aureus PGI/ DML03149 clinical isolate after 18 hrs by micro dilution broth assay; format: functional; details: PGI/ DML03149, 18 h
[11] = Therapeutic index, ratio of HC50 for human RBCs to MIC for Staphylococcus aureus MTCC 3160; details: red blood cells (RBCs), read-out: TI
[12] = Membrane permeabilization activity assessed as release of calcein from PC/PE/PI/ergosterol liposomes at 4 ug/ml after 5 mins by spectrofluorimetry; format: ADME
How it was run: (§4)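 Calcein-loaded LUVs, PE/PG (bacterial mimic) or PC/PE/PI/ergosterol (fungal mimic), exposed to 1-20 μg/mL for 5 min before fluorescence reading. Triton X-100 in Tris-HCl/NaCl/EDTA buffer sets 100% leakage; % leakage = 100(F−F0)/(Ft−F0). Run in triplicate, two independent experiments, mean ± SD.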

Aspergillus fumigatus [13] = assay: Membrane disruption effect in Aspergillus fumigatus ATCC 42203 assessed as surface blebs and aggregation at 4 times MIC by scanning electron microscopy; format: functional, organism-based
[14] = Membrane permeabilization activity assessed as release of calcein from PE/PG liposomes at 4 ug/ml after 5 mins by spectrofluorimetry; format: ADME; how it was run: as §4
[15] = Membrane permeabilization activity assessed as release of calcein from PC/PE/PI/ergosterol liposomes at 20 ug/ml after 5 mins by spectrofluorimetry; format: ADME; how it was run: as §4
[16] = Membrane permeabilization activity assessed as release of calcein from PE/PG liposomes at 20 ug/ml after 5 mins by spectrofluorimetry; format: ADME; how it was run: as §4

SMILES	MIC (Aspergillus fumigatus [1]) [µg/mL]	selectivity ratio [2]	MIC (Candida albicans [3]) [µg/mL]	MIC (Cryptococcus neoformans) [µg/mL]	MIC (Aspergillus fumigatus [4]) [µg/mL]	MIC (Pseudomonas aeruginosa) [µg/mL]	MIC (Escherichia coli [5]) [µg/mL]	HC50 [6] [µg/mL]	MIC (Escherichia coli [7]) [µg/mL]	MIC (Staphylococcus aureus [8]) [µg/mL]	MIC (Bacillus subtilis) [µg/mL]	MIC (Aspergillus niger) [µg/mL]	MIC (Candida albicans [9]) [µg/mL]	MIC (Staphylococcus aureus [10]) [µg/mL]	selectivity ratio [11]	Activity [12] [%]	Activity (Aspergillus fumigatus [13])	Activity [14] [%]	Activity [15] [%]	Activity [16] [%]
CCCCCCCCCCCCCC(=O)Nc1cccc(C(=O)NC(CCCN)C(=O)NC(CCCN)C(=O)NC(CCCN)C(N)=O)c1 (stereo unspecified)	6.25 (≈ 9.07 µM)	333	5.5 (≈ 7.98 µM)	10 (≈ 14.5 µM)	4.5 (≈ 6.53 µM)	2.5 (≈ 3.63 µM)	4 (≈ 5.81 µM)	750	2.25 (≈ 3.27 µM)	3.1 (≈ 4.5 µM)	15.5 (≈ 22.5 µM)	5 (≈ 7.26 µM)	6.25 (≈ 9.07 µM)	4.5 (≈ 6.53 µM)	242					
CCCCCCCCCCCCCCCCCC(=O)Nc1cccc(C(=O)NC(CCCN)C(=O)NC(CCCN)C(=O)NC(CCCN)C(=O)NC(CCCN)C(N)=O)c1 (stereo unspecified) ({Stearoyl-3Abz}-[Orn][Orn][Orn][Orn]-NH2; configuration not given here)	2 (≈ 2.33 µM)	57.1	1.5 (≈ 1.75 µM)	5.5 (≈ 6.4 µM)	1.5 (≈ 1.75 µM)	6.25 (≈ 7.27 µM)	5 (≈ 5.82 µM)	200	3.5 (≈ 4.07 µM)	10 (≈ 11.6 µM)	12.5 (≈ 14.5 µM)	1.5 (≈ 1.75 µM)	2 (≈ 2.33 µM)	10.5 (≈ 12.2 µM)	20	57	Active	44	89	84
CCCCCCCCCCCC(=O)Nc1cccc(C(=O)NC(CCCN)C(=O)NC(CCCN)C(=O)NC(CCCN)C(=O)NC(CCCN)C(N)=O)c1 (stereo unspecified) ({Lauroyl-3Abz}-[Orn][Orn][Orn][Orn]-NH2; configuration not given here)	5.5 (≈ 7.1 µM)	500	5.5 (≈ 7.1 µM)	10.5 (≈ 13.5 µM)	5 (≈ 6.45 µM)	1.5 (≈ 1.94 µM)	5.5 (≈ 7.1 µM)	750	1.5 (≈ 1.94 µM)	2.5 (≈ 3.23 µM)	15.5 (≈ 20 µM)	6.25 (≈ 8.06 µM)	7.5 (≈ 9.68 µM)	3.25 (≈ 4.19 µM)	300					
O=C(O)c1cn(C2CC2)c2cc(N3CCNCC3)c(F)cc2c1=O [CIPROFLOXACIN]						0.3 (≈ 0.905 µM)				0.2 (≈ 0.604 µM)	0.5 (≈ 1.51 µM)									
CCCCCCCCCC(=O)Nc1cccc(C(=O)NC(CCCN)C(=O)NC(CCCN)C(=O)NC(CCCN)C(N)=O)c1 (stereo unspecified)	30 (≈ 47.4 µM)		62.5 (≈ 98.8 µM)	75 (≈ 119 µM)	31.5 (≈ 49.8 µM)	50 (≈ 79 µM)	70 (≈ 111 µM)	> 1000	62.5 (≈ 98.8 µM)	31.2 (≈ 49.3 µM)	125 (≈ 198 µM)	50 (≈ 79 µM)	75 (≈ 119 µM)	50 (≈ 79 µM)						
CCCCCCCCCCCCCCCCCC(=O)Nc1cccc(C(=O)NC(CCCN)C(=O)NC(CCCN)C(=O)NC(CCCN)C(N)=O)c1 (stereo unspecified)	2.5 (≈ 3.36 µM)	40	2.25 (≈ 3.02 µM)	6.5 (≈ 8.72 µM)	2 (≈ 2.68 µM)	10 (≈ 13.4 µM)	7.5 (≈ 10.1 µM)	250	6.25 (≈ 8.39 µM)	12.5 (≈ 16.8 µM)	25 (≈ 33.6 µM)	3.5 (≈ 4.7 µM)	2 (≈ 2.68 µM)	10.5 (≈ 14.1 µM)	20					
C[C@@H]1[C@H](O)[C@@H](C)/C=C/C=C/C=C/C=C/C=C/C=C/C=C/[C@H](O[C@@H]2O[C@H](C)[C@@H](O)[C@H](N)[C@@H]2O)C[C@@H]2O[C@](O)(C[C@@H](O)C[C@@H](O)[C@H](O)CC[C@@H](O)C[C@@H](O)CC(=O)O[C@H]1C)C[C@H](O)[C@H]2C(=O)O [AMPHOTERICIN B]	0.9 (≈ 0.974 µM)		0.5 (≈ 0.541 µM)	0.3 (≈ 0.325 µM)	0.3 (≈ 0.325 µM)							0.5 (≈ 0.541 µM)	0.7 (≈ 0.758 µM)							
CCCCCCCCCC(=O)Nc1cccc(C(=O)NC(CCCN)C(=O)NC(CCCN)C(=O)NC(CCCN)C(=O)NC(CCCN)C(N)=O)c1 (stereo unspecified) ({Decanoyl-3Abz}-[Orn][Orn][Orn][Orn]-NH2; configuration not given here)	25 (≈ 33.5 µM)	57.1	50 (≈ 66.9 µM)	50 (≈ 66.9 µM)	25 (≈ 33.5 µM)	25 (≈ 33.5 µM)	25 (≈ 33.5 µM)	1000	17.5 (≈ 23.4 µM)	20 (≈ 26.8 µM)	100 (≈ 134 µM)	31.5 (≈ 42.2 µM)	50 (≈ 66.9 µM)	35 (≈ 46.9 µM)	50	17		11	45	67
CCCCCCCCCCCC(=O)Nc1cccc(C(=O)NC(CCCN)C(=O)NC(CCCN)C(=O)NC(CCCN)C(N)=O)c1 (stereo unspecified)	12.5 (≈ 18.9 µM)	72	15.5 (≈ 23.5 µM)	12.5 (≈ 18.9 µM)	10 (≈ 15.1 µM)	4.5 (≈ 6.81 µM)	10.5 (≈ 15.9 µM)	900	12.5 (≈ 18.9 µM)	6.25 (≈ 9.46 µM)	100 (≈ 151 µM)	15 (≈ 22.7 µM)	15 (≈ 22.7 µM)	12 (≈ 18.2 µM)	144					
CCCCCCCCCCCCCCCC(=O)Nc1cccc(C(=O)NC(CCCN)C(=O)NC(CCCN)C(=O)NC(CCCN)C(N)=O)c1 (stereo unspecified)	5 (≈ 6.97 µM)	129	3 (≈ 4.18 µM)	3.5 (≈ 4.88 µM)	3.5 (≈ 4.88 µM)	5.5 (≈ 7.67 µM)	4.5 (≈ 6.28 µM)	450	3.5 (≈ 4.88 µM)	5 (≈ 6.97 µM)	20 (≈ 27.9 µM)	4.25 (≈ 5.93 µM)	3.5 (≈ 4.88 µM)	5 (≈ 6.97 µM)	90					
CCCCCCCCCCCCCCCC(=O)Nc1cccc(C(=O)NC(CCCN)C(=O)NC(CCCN)C(=O)NC(CCCN)C(=O)NC(CCCN)C(N)=O)c1 (stereo unspecified) ({Palmitoyl-3Abz}-[Orn][Orn][Orn][Orn]-NH2; configuration not given here)	3.5 (≈ 4.21 µM)	175	2 (≈ 2.41 µM)	5 (≈ 6.02 µM)	1.5 (≈ 1.8 µM)	3.1 (≈ 3.73 µM)	3.5 (≈ 4.21 µM)	350	2 (≈ 2.41 µM)	3 (≈ 3.61 µM)	20 (≈ 24.1 µM)	3.1 (≈ 3.73 µM)	3.5 (≈ 4.21 µM)	5 (≈ 6.02 µM)	117					
